{"data": "Measured values gathered from unrelated publications", "RET V804M": "Proto-oncogene tyrosine-protein kinase receptor Ret (RET, Homo sapiens, UniProt P07949, V804M)", "RET": "Proto-oncogene tyrosine-protein kinase receptor Ret (RET, Homo sapiens, UniProt P07949)", "RET M918T": "Proto-oncogene tyrosine-protein kinase receptor Ret (RET, Homo sapiens, UniProt P07949, M918T)", "RET V804L": "Proto-oncogene tyrosine-protein kinase receptor Ret (RET, Homo sapiens, UniProt P07949, V804L)"}
{"Structure (SMILES)": "O=C(NCCCN1CCOCC1)c1ccc(Nc2nccc(-c3cc4ccccc4s3)n2)cc1", "target": "RET V804M", "effect on": "binding", "method": "competition with immobilised ligand", "tested at": "1 µM", "remaining binding [%]": 81}
{"Structure (SMILES)": "COc1cnc(Nc2cccc(S(N)(=O)=O)c2)nc1N1CCN(c2ccccc2)C(=O)C1", "target": "RET", "effect on": "binding", "method": "competition with immobilised ligand", "tested at": "1 µM", "remaining binding [%]": 90}
{"Structure (SMILES)": "O=C(c1ccc(Nc2nccc(-c3cc4ccccc4s3)n2)cc1)N1CCC(N2CCCC2)CC1", "target": "RET", "effect on": "binding", "method": "competition with immobilised ligand", "tested at": "1 µM", "remaining binding [%]": 85}
{"Structure (SMILES)": "C[C@@H](c1ccc(-n2cnc3c(N)ncnc32)cc1)N1CCc2nn(C)c(Cc3ccccc3)c2C1=O", "target": "RET", "effect on": "binding", "method": "competition with immobilised ligand", "tested at": "0.1 µM", "remaining binding [%]": 81}
{"Structure (SMILES)": "C=CC(=O)N1CCC(C(=O)NCC(=O)N2CCN(c3nc(-c4cnc(N)nc4C(F)F)nc(N4CCOCC4)n3)CC2)CC1", "target": "RET M918T", "effect on": "binding", "method": "competition with immobilised ligand", "tested at": "1 µM", "remaining binding [%]": 97}
{"Structure (SMILES)": "C[C@H]1CCN(c2nccc(-c3cnn4ncccc34)n2)C1", "target": "RET", "effect on": "binding", "tested at": "1 µM", "remaining binding [%]": 97}
{"Structure (SMILES)": "Cc1noc([C@H]2C[C@@H](c3ccc(C(F)(F)F)cc3)CN(C(=O)N3CCS(=O)(=O)C3)C2)n1", "target": "RET V804L", "effect on": "cell-free assay", "method": "competition with immobilised ligand", "tested at": "1 µM", "remaining binding [%]": 100}
{"Structure (SMILES)": "COc1ccnn2ncc(-c3ccnc(N(C)C)n3)c12", "target": "RET", "effect on": "binding", "tested at": "1 µM", "remaining binding [%]": 100}
{"Structure (SMILES)": "CO[C@@H](C)c1c(Nc2ccc([C@H](N(C)C(=O)C3CCS(=O)(=O)CC3)C(F)(F)F)cc2)cnc2cc(Cl)nn12", "target": "RET V804M", "effect on": "cell-free assay", "method": "competition with immobilised ligand", "tested at": "1 µM", "remaining binding [%]": 94}
{"Structure (SMILES)": "N[C@H]1CCN(c2nccc(-c3cnn4ncccc34)n2)C1", "target": "RET M918T", "effect on": "binding", "tested at": "1 µM", "remaining binding [%]": 90}
{"Structure (SMILES)": "Cc1nccc(COC(=O)N2C[C@@H]3[C@@H](CNC(=O)c4ccc5[nH]nnc5c4)[C@@H]3C2)n1", "target": "RET M918T", "effect on": "cell-free assay", "method": "competition with immobilised ligand", "tested at": "1 µM", "remaining binding [%]": 100}
{"Structure (SMILES)": "CCN1CCN(Cc2ccc(C(=O)Nc3ccc(C)c(Oc4ccc5c(c4)CC(=O)N5)c3)cc2C(F)(F)F)CC1", "target": "RET V804L", "effect on": "binding", "method": "competition with immobilised ligand", "tested at": "1 µM", "remaining binding [%]": 99}
{"Structure (SMILES)": "CCc1ccccc1C(=O)Nc1n[nH]c2c(C)c(F)c(C3C(C#N)=C(C)N(C)C(C)=C3C#N)cc12", "target": "RET M918T", "effect on": "cell-free assay", "method": "competition with immobilised ligand", "tested at": "1 µM", "remaining binding [%]": 64}
{"Structure (SMILES)": "Nc1ncc2c(n1)-c1c([nH]c3ccc(C#CC4CC4)cc13)CCCC2", "target": "RET M918T", "effect on": "binding", "method": "competition with immobilised ligand", "tested at": "1 µM", "remaining binding [%]": 100}
{"Structure (SMILES)": "CN(C)c1nccc(-c2cnc3ncccn23)n1", "target": "RET V804M", "effect on": "binding", "tested at": "1 µM", "remaining binding [%]": 93}
{"Structure (SMILES)": "O=C(Nc1cccnn1)N1CCC(=Cc2cccc(Oc3ccc(C(F)(F)F)cn3)c2)CC1", "target": "RET V804M", "effect on": "cell-free assay", "method": "competition with immobilised ligand", "tested at": "1 µM", "remaining binding [%]": 100}
{"Structure (SMILES)": "COc1ncc2cc3ccccc3nc2c1C#N", "target": "RET V804M", "effect on": "cell-free assay", "method": "competition with immobilised ligand", "tested at": "5 µM", "remaining binding [%]": 98}
{"Structure (SMILES)": "CN(CCCC(F)(F)F)c1nccc(-c2cnn3ncccc23)n1", "target": "RET V804M", "effect on": "binding", "tested at": "1 µM", "remaining binding [%]": 100}
{"Structure (SMILES)": "O=C(NCC1CCOCC1)c1n[nH]cc1NC(=O)c1c(F)cccc1F", "target": "RET M918T", "effect on": "binding", "method": "competition with immobilised ligand", "tested at": "1 µM", "remaining binding [%]": 96}
{"Structure (SMILES)": "O=C(c1ccc(Nc2ncc(Cl)c(-c3cc4ccccc4s3)n2)cc1)N1CCC(N2CCCC2)CC1", "target": "RET V804L", "effect on": "binding", "method": "competition with immobilised ligand", "tested at": "1 µM", "remaining binding [%]": 23}
{"Structure (SMILES)": "c1cnn2ncc(-c3ccnc(N4CCC45COC5)n3)c2c1", "target": "RET V804M", "effect on": "binding", "tested at": "1 µM", "remaining binding [%]": 100}
{"Structure (SMILES)": "O=S(=O)(NC1CCC(c2cc(F)ccc2F)(S(=O)(=O)c2ccc(Cl)cc2)CC1)C(F)(F)F (stereo not drawn)", "target": "RET V804M", "effect on": "cell-free assay", "method": "competition with immobilised ligand", "tested at": "1 µM", "remaining binding [%]": 100}
{"Structure (SMILES)": "CN(C)c1ncc(F)c(-c2cnn3ncccc23)n1", "target": "RET V804M", "effect on": "binding", "tested at": "1 µM", "remaining binding [%]": 100}
{"Structure (SMILES)": "CN(C(=O)c1ccccc1)c1cc(N(C)c2ccc3c(c2)CCc2ccc(C(=O)NCCN4CCOCC4)cc2C3=O)ccc1F", "target": "RET M918T", "effect on": "cell-free assay", "method": "competition with immobilised ligand", "tested at": "1 µM", "remaining binding [%]": 100}
